Active and inactive are the calls of the source. The calls are words filed in the database; no cut-off is given here.
Columns and labels:
Adenosine receptor A2a = Adenosine receptor A2a (Rattus norvegicus, UniProt P30543); experiment: Displacement of [3H]NECA from adenosine A2A receptor in Sprague-Dawley rat striatal membranes after 1 hr by scintillation counting analysis; parameters: species or system Striatum, Membrane
Adenosine receptor A1 = molecular target: T1, Adenosine receptor A1 (Rattus norvegicus, UniProt P25099); experiment: Displacement of [3H]DPCPX from adenosine A1 receptor in Sprague-Dawley rat whole brain membranes after 1 hr by scintillation counting analysis; parameters: species or system Membrane
T1 sequence (P25099 whole entry): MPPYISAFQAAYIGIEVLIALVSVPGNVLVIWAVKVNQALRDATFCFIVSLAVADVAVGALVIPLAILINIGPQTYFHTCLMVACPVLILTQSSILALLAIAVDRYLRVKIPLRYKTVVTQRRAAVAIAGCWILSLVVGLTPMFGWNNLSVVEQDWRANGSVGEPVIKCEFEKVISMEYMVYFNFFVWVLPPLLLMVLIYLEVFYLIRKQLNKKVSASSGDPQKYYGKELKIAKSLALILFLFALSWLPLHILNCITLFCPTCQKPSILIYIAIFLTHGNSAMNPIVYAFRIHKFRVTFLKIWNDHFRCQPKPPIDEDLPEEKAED
Summary of the method: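 Male rat whole-brain homogenate in 50 mM Tris (pH 7.7), ~5 mg original tissue per incubation, with 0.1 units adenosine deaminase and 0.1 nM [3H]DPCPX. Incubated 1 h, filtered on GF/B, counted by scintillation. IC50 from one-site competition, converted to Ki by Cheng-Prusoff. Duplicates, mean ± SEM.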

Rattus norvegicus [1] = organism: Rattus norvegicus; experiment: Selectivity index, ratio of Ki for adenosine A2A receptor in Sprague-Dawley rat striatal membranes to Ki for adenosine A1 receptor in Sprague-Dawley rat whole brain membranes
Summary of the method: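 Ratio of two Ki values. A2A: rat striatal membranes (~10 mg tissue) in 50 mM Tris pH 7.7 with 10 mM MgCl2, 0.2 units adenosine deaminase, 50 nM CPA and 4 nM [3H]NECA. A1: whole-brain membranes with [3H]DPCPX 0.1 nM. Test compound 0–100 µM, 1 h incubation, filtration and scintillation counting. Non-specific binding with 100 µM CPA. Duplicate determinations.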

[2] = Cytotoxicity against human HeLa cells assessed as cell viability at 1 uM after 24 hrs by MTT assay; assay type: cell-based; conditions: read-out: Activity
Summary of the method: (§1)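 HeLa cells grown to confluence in DMEM with 10% FBS, penicillin/streptomycin and fungizone at 37 °C, 10% CO2. Seeded at 500 000 cells/well, then after 24 h switched to serum-free DMEM with test compound (DMSO stocks, filtered). Exposure lasted 24 h at 37 °C. Read-out was MTT 0.5%, 2 h in the dark, formazan dissolved in isopropanol, absorbance 560. Formic-acid lysis set 0% viability and untreated wells 100%. Triplicate, mean ± SD.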

[3] = Cytotoxicity against human HeLa cells assessed as cell viability at 10 uM after 24 hrs by MTT assay; assay type: cell-based; conditions: read-out: Activity; summary of the method: as §1
Rattus norvegicus [4] = experiment: Reduction in haloperiodol induced catalepsy time in Sprague-Dawley rat at 1 to 2 mg/kg, ip dosed 30 mins after halperiodol challenge measured 60 mins after halperiodol challenge
Rattus norvegicus [5] = experiment: Reduction in haloperiodol induced catalepsy time in Sprague-Dawley rat at 0.1 to 2 mg/kg, ip dosed 30 mins after halperiodol challenge measured 60 mins after halperiodol challenge

Chain of Adenosine receptor A2a (P30543 whole entry): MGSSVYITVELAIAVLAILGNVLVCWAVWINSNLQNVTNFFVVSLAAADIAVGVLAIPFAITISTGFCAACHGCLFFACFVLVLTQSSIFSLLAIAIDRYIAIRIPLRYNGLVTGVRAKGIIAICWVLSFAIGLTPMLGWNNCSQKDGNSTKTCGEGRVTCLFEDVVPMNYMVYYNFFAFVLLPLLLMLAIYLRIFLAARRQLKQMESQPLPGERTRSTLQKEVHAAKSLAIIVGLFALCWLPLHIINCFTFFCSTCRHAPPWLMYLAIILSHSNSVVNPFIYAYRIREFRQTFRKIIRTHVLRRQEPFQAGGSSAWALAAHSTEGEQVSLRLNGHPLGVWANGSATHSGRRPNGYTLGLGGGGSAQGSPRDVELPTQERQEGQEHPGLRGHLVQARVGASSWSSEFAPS

Structure (SMILES) | Ki (Adenosine receptor A2a) | Ki (Adenosine receptor A1) | Ratio Ki (Rattus norvegicus [1]) | viability at 24 h, 1 µM [2] | viability at 24 h, 10 µM [3] | Activity (Rattus norvegicus [4]) | Activity (Rattus norvegicus [5])
COc1ccc(-c2cc(-c3ccc(C)o3)nc(N)n2)cc1OC | 2.78 µM | 0.65 µM | 4.3 | – | – | – | –
COc1cccc(-c2cc(-c3ccco3)nc(N)n2)c1 | 0.249 µM | 0.0614 µM | 4.1 | – | – | – | –
CCN1CCN(C(=O)c2cccc(-c3cc(-c4ccc(C)o4)nc(N)n3)c2)CC1 | 0.0309 µM | 0.0375 µM | 0.8 | 65.7% | 60.1% | – | –
Nc1nc(-c2ccccc2)cc(-c2cccc(Cl)c2)n1 | 0.948 µM | 0.0228 µM | 42 | – | – | – | –
Cc1ccc(-c2cc(-c3cccc(C(=O)N4CCOCC4)c3)nc(N)n2)o1 | 0.0293 µM | 0.0521 µM | 0.6 | 98.6% | 81.7% | – | –
Cc1ccc(-c2cc(-c3cccc(C(=O)N4CCN(C)CC4)c3)nc(N)n2)o1 | 0.0163 µM | 0.136 µM | 0.1 | 107% | 76.8% | Active | –
Nc1nc(-c2ccc(F)cc2)cc(-c2ccco2)n1 | 0.257 µM | 0.158 µM | 1.6 | – | – | – | –
Cc1ccc(-c2cc(-c3cccc(C(=O)N4CCCCC4)c3)nc(N)n2)o1 | 0.00634 µM | 0.00954 µM | 0.7 | 64.3% | 61.6% | – | Active

Further lines, with some results ahead:

Ki (Adenosine receptor A2a) | Ki (Adenosine receptor A1) | Ratio Ki (Rattus norvegicus [1]) | Structure (SMILES) | viability at 24 h, 1 µM [2] | viability at 24 h, 10 µM [3] | Activity (Rattus norvegicus [4]) | Activity (Rattus norvegicus [5])
0.399 µM | 0.129 µM | 3.1 | Cc1ccc(-c2cc(-c3cccc(Cl)c3)nc(N)n2)o1 | – | – | – | –
0.0582 µM | 0.0368 µM | 1.6 | Cc1ccc(-c2cc(-c3cccc(C(=O)N4CCCC4)c3)nc(N)n2)o1 | 101% | 67.9% | – | –
0.245 µM | 0.0391 µM | 6.3 | Nc1nc(-c2cccc(Cl)c2)cc(-c2ccco2)n1 | – | – | – | –
0.409 µM | 0.145 µM | 2.8 | COc1cccc(-c2cc(-c3ccc(C)o3)nc(N)n2)c1 | – | – | – | –
3.32 µM | 0.434 µM | 7.6 | Cc1ccc(-c2cc(-c3ccc(Cl)cc3)nc(N)n2)o1 | – | – | – | –

Source: ChEMBL document CHEMBL3734685, “2-Aminopyrimidines as dual adenosine A1/A2A antagonists” (Eur J Med Chem, 2015)
